# Measured values: ChEMBL document CHEMBL4402547, “Synthesis and Pharmacological Characterization of Conformationally Restricted Retigabine Analogues as Novel Neuronal Kv7 Channel Activators” (J Med Chem, 2020)
# Activity calls are given as the source filed them. The rule behind the calls is not given here.
# Assays:
# [1] = biological target: T1, Potassium voltage-gated channel subfamily KQT member 2 (Homo sapiens, UniProt O43526); test: Activation of human Kv7.2 expressed in CHO cells assessed as increase in current amplitude at 10 uM measured at holding potential of 0 mV by whole cell patch clamp electrophysiology assay relative to control; assay type: cell-based
# Method in brief: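 Transiently transfected CHO cells expressing human Kv7.2, whole-cell patch clamp at 20–22°C in HEPES-buffered saline pH 7.4. Cells held at −80 mV and ramped −80 to +20 mV over 3 s, before and during 10 μM drug. Ramp current at 0 mV taken as drug/control ratio; mean ± SEM of ≥3 cells, ≥2 transfections.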
# [2] = biological target: T1, Potassium voltage-gated channel subfamily KQT member 2; test: Activation of human Kv7.2 expressed in CHO cells assessed as increase in current amplitude at 10 uM measured at holding potential of -40 mV by whole cell patch clamp electrophysiology assay relative to control; assay type: cell-based
# Method in brief: (§1)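 CHO cells transiently co-transfected (Lipofectamine 2000, 4 μg total cDNA, EGFP marker) with human channel cDNA in pcDNA3.1, recorded 24 h later. Whole-cell patch clamp at 20–22°C, 3–5 MΩ pipettes, perfused extracellular solution pH 7.4. Held at −80 mV; 3-s ramps −80 to +20 mV ± 10 μM drug. Current at −40 mV with vs without drug expressed as ratio; ≥3 cells from ≥2 transfections, mean ± SEM.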
# [3] = tested on: Potassium voltage-gated channel subfamily KQT member 2 (Homo sapiens), O43526 [F168L]; test: Activation of ICA-insensitive human Kv7.2 F168L mutant expressed in CHO cells assessed as increase in channel current amplitude at 10 uM measured at holding potential of -40 mV by whole cell patch clamp electrophysiology assay; assay type: cell-based; method in brief: as §1
# [4] = tested on: Potassium voltage-gated channel subfamily KQT member 2 (Homo sapiens), O43526 [W236L]; test: Activation of human Kv7.2 W236L mutant expressed in CHO cells assessed as channel current amplitude at 10 uM measured at holding potential of -40 mV by whole cell patch clamp electrophysiology assay; assay type: cell-based; method in brief: as §1
# [5] = Photostability of compound in pH 7.4 buffer assessed as compound degradation at 100 ug/ml incubated for 6 hrs under natural solar light-irradiation by HPLC analysis relative to control
# Method in brief: (§2)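 DMSO solutions diluted in pH 7.4 buffer, held in 1 cm quartz cells and exposed to natural daylight. Light-shielded controls kept at 37°C in foil. Aliquots drawn at set intervals and parent compound loss measured by UHPLC: C18 column, 0.1% TFA water/acetonitrile gradient, 45°C, detection at 254 nm.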
# [6] = Photostability of compound in pH 7.4 buffer assessed as compound degradation at 100 ug/ml incubated for 4 hrs under natural solar light-irradiation by HPLC analysis relative to control; method in brief: as §2
# [7] = Photostability of compound in pH 7.4 buffer assessed as compound degradation at 100 ug/ml incubated for 2 hrs under natural solar light-irradiation by HPLC analysis relative to control; method in brief: as §2
# T1 sequence (O43526 whole entry): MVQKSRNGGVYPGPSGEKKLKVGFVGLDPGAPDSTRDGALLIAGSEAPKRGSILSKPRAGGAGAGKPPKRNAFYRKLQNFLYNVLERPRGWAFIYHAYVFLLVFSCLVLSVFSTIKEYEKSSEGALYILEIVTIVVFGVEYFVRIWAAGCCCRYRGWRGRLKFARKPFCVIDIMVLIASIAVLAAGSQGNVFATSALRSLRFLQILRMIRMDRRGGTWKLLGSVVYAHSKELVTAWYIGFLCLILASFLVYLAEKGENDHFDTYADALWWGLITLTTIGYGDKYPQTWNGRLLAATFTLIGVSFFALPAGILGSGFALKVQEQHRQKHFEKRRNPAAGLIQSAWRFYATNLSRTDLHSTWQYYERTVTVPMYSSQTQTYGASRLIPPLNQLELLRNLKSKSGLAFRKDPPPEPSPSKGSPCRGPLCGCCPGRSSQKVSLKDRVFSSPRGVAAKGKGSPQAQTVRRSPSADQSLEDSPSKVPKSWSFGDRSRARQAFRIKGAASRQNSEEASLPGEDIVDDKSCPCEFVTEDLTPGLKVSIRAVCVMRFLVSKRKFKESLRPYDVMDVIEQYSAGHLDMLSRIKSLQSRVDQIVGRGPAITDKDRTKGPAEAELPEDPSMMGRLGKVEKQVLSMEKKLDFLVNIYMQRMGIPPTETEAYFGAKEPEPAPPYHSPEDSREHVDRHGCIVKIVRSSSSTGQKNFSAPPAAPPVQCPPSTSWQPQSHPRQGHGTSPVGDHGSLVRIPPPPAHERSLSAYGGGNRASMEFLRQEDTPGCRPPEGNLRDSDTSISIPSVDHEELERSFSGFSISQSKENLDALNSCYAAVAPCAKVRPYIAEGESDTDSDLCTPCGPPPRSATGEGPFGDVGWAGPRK
# Potassium voltage-gated channel subfamily KQT member 2 (Homo sapiens), O43526 [F168L], sequence (O43526 whole entry F168L): as the sequence (O43526 whole entry) above, with F168L counted along it
# Potassium voltage-gated channel subfamily KQT member 2 (Homo sapiens), O43526 [W236L], sequence (O43526 whole entry W236L): as the sequence (O43526 whole entry) above, with W236L counted along it
SMILES,Activity [1],Activity [2],also measured
CC(=O)Nc1ccc2c(c1)CCN2Cc1ccc(F)cc1,inactive,inactive,–
CCOC(=O)Nc1ccc2c(c1)CCN2Cc1ccc(F)cc1,inactive,inactive,–
O=S(=O)(Nc1ccc2c(c1)CCN2Cc1ccc(F)cc1)N1CCCCCC1,inactive,inactive,–
CCCCCCCCCCCCCCCC(=O)Nc1ccc2c(ccn2Cc2ccc(C(F)(F)F)cc2)c1,inactive,inactive,–
O=S(=O)(Nc1ccc2c(c1)CCN2Cc1ccc(F)cc1)c1ccccc1,inactive,inactive,–
CCCCNCC(=O)Nc1ccc2c(ccn2Cc2ccc(C(F)(F)F)cc2)c1,inactive,inactive,–
O=S(=O)(Nc1ccc2c(ccn2Cc2ccc(C(F)(F)F)cc2)c1)C1CCCCC1,inactive,inactive,–
O=C(CC1CCCCC1)Nc1ccc2c(c1)CCN2Cc1ccc(F)cc1,inactive,inactive,–
O=C(Nc1ccc(Cl)nc1)c1ccc(F)c(F)c1,Active,Active,Activity [3]: inactive; Activity [4]: Active
CC1(C)[C@H]2CC[C@]1(CS(=O)(=O)Nc1ccc3c(c1)CCN3Cc1ccc(F)cc1)C(=O)C2,inactive,inactive,–
O=S(=O)(Nc1ccc2c(c1)CCN2Cc1ccc(F)cc1F)C1CCCCC1,Active,inactive,Drug degradation [5]: > 99%; Drug degradation [6]: 81.7%; Drug degradation [7]: 33.5%
O=S(=O)(Nc1ccc2c(c1)CCN2Cc1ccc(C(F)(F)F)cc1)C1CCCCC1,inactive,inactive,–
O=S(=O)(Nc1ccc2c(c1)CCN2Cc1ccc(F)c(F)c1)C1CCCCC1,inactive,inactive,–
O=S(=O)(Nc1ccc2c(c1)CCN2CCc1ccc(F)cc1)C1CCCCC1,inactive,inactive,–
CCCCCCC(=O)Nc1ccc2c(c1)CCC/C2=C/c1ccc(C(F)(F)F)cc1,inactive,inactive,–
CCOC(=O)Nc1ccc(NCc2ccc(F)cc2)nc1N,Active,Active,–
CC1(C)[C@@H]2CC[C@@]1(CS(=O)(=O)Nc1ccc3c(c1)CCN3Cc1ccc(F)cc1)C(=O)C2,inactive,inactive,–
O=S(=O)(CCC1CCCCC1)Nc1ccc2c(ccn2Cc2ccc(F)cc2)c1,inactive,inactive,–
O=C(c1ccc(F)cc1)N1CCc2cc(NS(=O)(=O)C3CCCCC3)ccc21,inactive,inactive,–
CCCCCCC(=O)Nc1ccc2c(ccn2Cc2ccc(OCOC)cc2)c1,inactive,inactive,–

SMILES,Activity [1],Activity [2],also measured
CCCCCCC(=O)Nc1ccc2c(c1)CCC/C2=C\c1ccc(C(F)(F)F)cc1,inactive,inactive,–
CCCCN(C)CC(=O)Nc1ccc2c(ccn2Cc2ccc(C(F)(F)F)cc2)c1,inactive,inactive,–
CCCCCCC(=O)Nc1ccc2c(ccn2Cc2ccc(O)cc2)c1,inactive,inactive,–
O=S(=O)(Nc1ccc2c(ccn2Cc2ccc(F)cc2)c1)C1CCCCC1,Active,inactive,Drug degradation [5]: 23.1%; Drug degradation [6]: 15.8%; Drug degradation [7]: 6.46%
CC(C)[C@H]1CC[C@H](C)C[C@@H]1OC(=O)Nc1ccc2c(c1)CCN2Cc1ccc(F)cc1,inactive,inactive,–
CC1CC(C)CN(S(=O)(=O)Nc2ccc3c(c2)CCN3Cc2ccc(F)cc2)C1 (stereo unspecified),inactive,inactive,–
O=C(Cc1ccc(Cl)cc1)N1CCc2cc(NS(=O)(=O)C3CCCCC3)ccc21,inactive,inactive,–
O=[N+]([O-])c1cc(Br)ccc1CN1CCc2cc(NS(=O)(=O)C3CCCCC3)ccc21,Active,inactive,–
CC(C)(C)CNC(=N)Nc1ccc2c(c1)CCN2Cc1ccc(F)cc1,inactive,inactive,–
CC(C)CS(=O)(=O)Nc1ccc2c(c1)CCN2Cc1ccc(F)cc1,inactive,inactive,–
CCCCCCC(=O)Nc1ccc2c(c1)CCCC2Cc1ccc(C(F)(F)F)cc1 (racemic),inactive,inactive,–
CCCCCCS(=O)(=O)Nc1ccc2c(c1)CCN2Cc1ccc(F)cc1,inactive,inactive,–
O=S(=O)(Nc1ccc2c(c1)CCN2Cc1ccc(C(F)(F)F)cc1C(F)(F)F)C1CCCCC1,inactive,inactive,–
COc1ccc(CN2CCc3cc(NS(=O)(=O)C4CCCCC4)ccc32)cc1,Active,inactive,Drug degradation [5]: > 99%; Drug degradation [6]: 84.7%; Drug degradation [7]: 37.5%
CCCCS(=O)(=O)Nc1ccc2c(c1)CCN2Cc1ccc(F)cc1,inactive,inactive,–
O=C(Nc1ccc2c(c1)CCN2Cc1ccc(F)cc1)C1CCCCC1,inactive,inactive,–
COc1ccc(CN2c3ccc(NS(=O)(=O)C4CCCCC4)cc3CC2C)cc1 (racemic),inactive,inactive,–
O=C(Nc1ccc2c(c1)CCN2Cc1ccc(F)cc1)NC1CCCCC1,inactive,inactive,–
CC(C)(C)CNC(=O)Nc1ccc2c(c1)CCN2Cc1ccc(F)cc1,inactive,inactive,–
COc1ccc(Cn2ccc3cc(NS(=O)(=O)C4CCCCC4)ccc32)cc1,inactive,inactive,–
